Measured values published in article PMC2711989 (Cancer research, 2009).
Like-named read-outs stand apart in the source and are kept apart here.

How the values were obtained:
[1] = system: DX3puroβ6 (αvβ6-positive) and DX3puro (αvβ6-negative) xenografts; experiment: Biodistribution in the DX3puro/DX3puroβ6 xenograft model; assay type: in vivo, mice
Outline: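 Each male athymic nude mouse (nu/nu) carried both xenografts: 3 × 10^6 DX3puroβ6 (αvβ6-transduced) and 3 × 10^6 DX3puro (control) melanoma cells in serum-free DMEM, injected s.c. on opposite shoulder flanks. Studies began at a tumor diameter of ∼0.5 cm. Radiotracers (∼15 to 30 μCi) were given in saline/PBS, n = 3 per time point. Uptake was expressed as decay-corrected %ID/g, mean ± SD.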

[2] = Biodistribution in the BxPC-3 xenograft model; assay type: in vivo, mice; conditions: male, athymic nude (nu/nu), mouse, BxPC-3 tumor, iv, total radioactivity
Outline: (§1)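 Male athymic nude mice (nu/nu) received 1.5 × 10^6 BxPC-3 cells s.c. in the left shoulder region, in 1:1 serum-free DMEM/MatriGel. Studies began at a tumor diameter of ∼0.5 cm. Radiotracers (∼15 to 30 μCi) were given in saline/PBS, n = 3 per time point. Tumor and tissue radioactivity was expressed as decay-corrected %ID/g, mean ± SD. Significance was tested by two-tailed Student's t-test.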

[3] = system: BxPC-3 xenograft; experiment: Biodistribution in the BxPC-3 xenograft model; assay type: in vivo, mice
Outline: as §1

[4] = system: BxPC-3 tumor; experiment: MicroPET imaging of the BxPC-3 xenograft model; assay type: in vivo, mice; conditions: for SUVmax in BxPC-3 tumor: mean ± SD, n = 3 animals
[5] = system: DX3puroβ6 cell line; experiment: Radiotracer cell binding and internalization, DX3puroβ6 cells; assay type: cell-based, human; conditions: DX3puroβ6, 1 hour, acidic wash buffer pH 2.5, 4°C
Outline: (§2)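 3.75 × 10^6 cells were incubated with 0.2 μCi radiotracer in serum-free medium, pH 7.2, over a time course or for 1 h, n = 4 per cell line per time point. Bound fraction was γ-counted as cell pellet vs supernatant. Acid wash (0.2 mol/L sodium acetate, 0.5 mol/L NaCl, pH 2.5, 4°C) then released surface activity; internalized fraction was pellet vs released activity.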

[6] = system: BxPC-3 cell line; experiment: Radiotracer cell binding and internalization, BxPC-3 cells; assay type: cell-based, human; conditions: BxPC-3, 1 hour, acidic wash buffer pH 2.5, 4°C
Outline: as §2

[7] = system: DX3puroβ6 (αvβ6-positive) and DX3puro (αvβ6-negative) xenografts; conditions: previously seen, cited from earlier work

Compound | maximal αvβ6-positive/-negative xenograft uptake ratio [1] | tissue uptake at 1 h [2] [%ID/g] | tissue uptake at 4 h [2] [%ID/g] | BxPC-3/blood ratio ([3]; 1 h) | BxPC-3/muscle ratio ([3]; 1 h) | BxPC-3/pancreas ratio ([3]; 1 h) | BxPC-3/blood ratio ([3]; 4 h) | BxPC-3/muscle ratio ([3]; 4 h) | BxPC-3/pancreas ratio ([3]; 4 h) | SUVmax in BxPC-3 tumor ([4]; 15min) | SUVmax in BxPC-3 tumor ([4]; 1 h p.i.) | SUVmax in BxPC-3 tumor ([4]; 4 h) | fraction of bound radioactivity internalized [5] | fraction of bound radioactivity internalized [6] | uptake in αvβ6-positive DX3puroβ6 tumor ([7]; 1 h p.i.) [% ID/g] | uptake in αvβ6-positive DX3puroβ6 tumor ([7]; 4 h p.i.) [% ID/g] | detection of BxPC-3 tumors by PET ([4]; BxPC-3 xenograft bearing mice)
CC(C)C[C@H](NC(=O)[C@H](CC(=O)O)NC(=O)CNC(=O)[C@H](CCCNC(=N)N)NC(=O)[C@H](CC(C)C)NC(=O)[C@H](CC(N)=O)NC(=O)[C@@H]1CCCN1C(=O)[C@@H](NC(=O)[C@H](C)NC(=O)[C@H](CC(N)=O)NC(=O)CCOCCOCCOCCOCCOCCOCCOCCOCCOCCOCCOCCOCCOCCOCCOCCOCCOCCOCCOCCOCCOCCOCCOCCOCCOCCOCCOCCOCCNC(=O)CCOCCOCCOCCOCCOCCOCCOCCOCCOCCOCCOCCOCCOCCOCCOCCOCCOCCOCCOCCOCCOCCOCCOCCOCCOCCOCCOCCOCCNC(=O)c1ccc(F)cc1)C(C)C)C(=O)N[C@@H](CCC(N)=O)C(=O)N[C@H](C(=O)N[C@@H](CC(C)C)C(=O)N[C@@H](C)C(=O)N[C@@H](CCC(N)=O)C(=O)N[C@@H](CCCCN)C(=O)N[C@H](C(=O)N[C@@H](C)C(=O)N[C@@H](CCCNC(=N)N)C(=O)N[C@H](C(N)=O)[C@@H](C)O)C(C)C)C(C)C [[^18F]FBA-(PEG28)2-A20FMDV2] | 9.2 :1 | 1.57 ± 0.25 | 2.08 ± 0.37 | 9.0 :1 | 4.1 :1 | 5.6 :1 | 150 :1 | 4.4 :1 | 4.4 :1 | 0.99 ± 0.18 | 0.79 ± 0.24 | 0.59 ± 0.20 | – | – | – | – | –
CC(C)C[C@H](NC(=O)[C@H](CC(=O)O)NC(=O)CNC(=O)[C@H](CCCNC(=N)N)NC(=O)[C@H](CC(C)C)NC(=O)[C@H](CC(N)=O)NC(=O)[C@@H]1CCCN1C(=O)[C@@H](NC(=O)[C@H](C)NC(=O)[C@H](CC(N)=O)NC(=O)c1ccc(F)cc1)C(C)C)C(=O)N[C@@H](CCC(N)=O)C(=O)N[C@H](C(=O)N[C@@H](CC(C)C)C(=O)N[C@@H](C)C(=O)N[C@@H](CCC(N)=O)C(=O)N[C@@H](CCCCN)C(=O)N[C@H](C(=O)N[C@@H](C)C(=O)N[C@@H](CCCNC(=N)N)C(=O)N[C@H](C(N)=O)[C@@H](C)O)C(C)C)C(C)C [[^18F]FBA-A20FMDV2, 4-[^18F]fluorobenzoyl A20FMDV2] | – | 0.69 ± 0.19 | 0.12 ± 0.03 | 3.3 :1 | 1.3 :1 | – | 7.0 :1 | 2.5 :1 | 9.5 :1 | 0.50 ± 0.22 | 0.22 ± 0.11 | < 0.05 | less than half | less than half | 0.66 ± 0.09 | 0.06 ± 0.00 | –
O=C[C@H]([18F])[C@@H](O)[C@H](O)[C@H](O)CO [[^18F]FDG, 2-[^18F]fluoro-2-deoxy-D-glucose, reference compound] | – | – | – | – | – | – | – | – | – | – | 0.62 ± 0.13 | – | – | – | – | – | failed in all animals to detect the BxPC-3 tumors
